≈ marks a conversion by molar mass, not a printed value.
Assays:
HEK293 = assay: Inhibition of beta-amyloid peptide production in HEK293 cell line; assay type: functional, cell-based; details: Homo sapiens
Canis familiaris [1] = assay: Volume of distribution in Beagle dog at 1 mg/kg, po; assay type: ADME, organism-based, Canis lupus familiaris; set-up: dose 1 mg/kg, route oral; details: in vivo
In short: (§1)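 Beagle dogs were dosed in cassette format with up to nine other compounds. Doses were kept low to limit interactions: 0.25 mg/kg iv and 0.5 or 1.0 mg/kg po. Pharmacokinetic parameters were derived from these dosings.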

[2] = Oral bioavailability in Beagle dog at 1 mg/kg, po; assay type: ADME, organism-based, Canis lupus familiaris; details: in vivo
In short: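 Beagle dogs given compounds in cassette format with up to nine other compounds. Doses were kept low to limit interactions: 0.25 mg/kg iv, and 0.5 or 1.0 mg/kg po.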

[3] = Clearance in Beagle dog at 1 mg/kg, po; assay type: ADME, organism-based, Canis lupus familiaris; set-up: dose 1 mg/kg, route oral; details: in vivo; in short: as §1
[4] = Cmax in Beagle dog at 1 mg/kg, po; assay type: ADME, organism-based, Canis lupus familiaris; set-up: dose 1 mg/kg, route oral; details: in vivo; in short: as §1
[5] = Solubility at pH 7.4; assay type: physicochemical; details: buffer
[6] = Inhibition of gamma secretase mediated Notch1 signalling in NIH3T3 cells; assay type: functional, cell-based; details: Mus musculus
In short: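 NIH3T3 cells were grown in DMEM with 10% calf serum, penicillin/streptomycin, 2 mM L-glutamine and 1 mM pyruvate. They were transiently batch-transfected for 24 h with mouse Notch-1 ΔE, vector DNA and a CBF1-luciferase reporter (four tandem CBF1 binding elements). Cells were then replated in defined medium with 0.0125% BSA, treated with serial compound dilutions for 20 h, and read by luciferase luminescence.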

[7] = Half life in Beagle dog at 1 mg/kg, po; assay type: ADME, organism-based, Canis lupus familiaris; set-up: dose 1 mg/kg, route oral; details: in vivo; in short: as §1
[8] = Cmax in Beagle dog at 0.5 mg/kg, po; assay type: ADME, organism-based, Canis lupus familiaris; set-up: dose 0.5 mg/kg, route oral; details: in vivo; in short: as §1
[9] = Oral bioavailability in Beagle dog at 0.5 mg/kg, po; assay type: ADME, organism-based, Canis lupus familiaris; details: in vivo; in short: as §1
Canis familiaris [10] = assay: Volume of distribution in Beagle dog at 0.5 mg/kg, po; assay type: ADME, organism-based, Canis lupus familiaris; set-up: dose 0.5 mg/kg, route oral; details: in vivo; in short: as §1
[11] = Percent of unbound ligand in Beagle dog at 0.5 mg/kg, po; assay type: ADME, organism-based, Canis lupus familiaris; set-up: dose 0.5 mg/kg, route oral; details: in vivo
[12] = Half life in Beagle dog at 0.5 mg/kg, po; assay type: ADME, organism-based, Canis lupus familiaris; set-up: dose 0.5 mg/kg, route oral; details: in vivo; in short: as §1
[13] = Clearance in Beagle dog at 0.5 mg/kg, po; assay type: ADME, organism-based, Canis lupus familiaris; set-up: dose 0.5 mg/kg, route oral; details: in vivo; in short: as §1

Compound | IC50 (HEK293) | also measured
CCCC(C(=O)NO)C(CC(C)C)C(=O)N[C@H]1CCCCN(Cc2cccc(-c3ccc(F)cc3)c2)C1=O (single isomer, unassigned) | 470 nM | –
CCC[C@H](C(N)=O)[C@@H](CC(C)C)C(=O)N[C@H]1CCCCN(Cc2cncc(-c3ccccn3)c2)C1=O | 8800 nM | –
CCC[C@H](C(=O)O)[C@@H](CC(C)C)C(=O)N[C@H]1CCCCN(Cc2cccc(Oc3ccccc3)c2)C1=O | > 3000 nM | –
CCC[C@H](C(=O)NN)[C@@H](CC(C)C)C(=O)N[C@H]1CCCCN(Cc2cccc(Oc3ccccc3)c2)C1=O | 1600 nM | –
CCC[C@H](C(N)=O)[C@@H](CC(C)C)C(=O)N[C@H]1CCCCN(Cc2cncc(-c3ccc(F)c(Cl)c3)c2)C1=O | 4 nM | –
CCCC(C(N)=O)C(CC(C)C)C(=O)N[C@H]1CCCCN(Cc2cccc(-c3cccc(OC)c3)c2)C1=O (single isomer, unassigned) | 150 nM | –
CCC[C@H](C(N)=O)[C@@H](CC(C)C)C(=O)N[C@H]1CCCCN(Cc2cncc(-c3ccc(C(F)(F)F)cc3)c2)C1=O | 17 nM | –
CCCC(C(N)=O)C(CC(C)C)C(=O)N[C@H]1CCCCN(Cc2ccc(-c3ccc(C(F)(F)F)cc3)cc2)C1=O (single isomer, unassigned) | 90 nM | –
CCCC(C(N)=O)C(CC(C)C)C(=O)N[C@H]1CCCCN(Cc2cccc(-c3ccc(Cl)cc3Cl)c2)C1=O (single isomer, unassigned) | 14 nM | –
CCC[C@H](C(N)=O)[C@@H](CC(C)C)C(=O)N[C@H]1CCCCN(Cc2cncc(-c3ccc(OC)cc3)c2)C1=O | 32 nM | –
CCC[C@H](C(N)=O)[C@@H](CC(C)C)C(=O)N[C@H]1CCCCN(Cc2cncc(-c3cccnc3)c2)C1=O | 2200 nM | –
CCCC(C(N)=O)C(CC(C)C)C(=O)N[C@H]1CCCCN(Cc2cccc(-c3ccc(F)c(Cl)c3)c2)C1=O (single isomer, unassigned) | 17 nM | Vss (Canis familiaris [1]): 0.8 L/kg; bioavailability [2]: 25%; CL/F [3]: 6.67 mL/min/kg; Cmax [4]: 116 nM; solubility [5]: 0.1 µg/mL (≈ 0.184 µM); IC50 [6]: 18 nM; half-life [7]: 1.3 h
CCC[C@H](C(N)=O)[C@@H](CC(C)C)C(=O)N[C@H]1CCCCN(Cc2cccc(Oc3ccccc3)c2)C1=O | 50 nM | Cmax [8]: 25 nM; bioavailability [9]: 8%; solubility [5]: 1 µg/mL (≈ 1.97 µM); IC50 [6]: 82 nM; Vss (Canis familiaris [10]): 1.3 L/kg; fraction unbound [11]: 0.004; half-life [12]: 0.5 h; CL/F [13]: 31.7 mL/min/kg
CCCC(C(N)=O)C(CC(C)C)C(=O)N[C@H]1CCCCN(Cc2cccc(-c3ccccc3OC)c2)C1=O (single isomer, unassigned) | 30 nM | –
CCC[C@H](C(=O)NO)[C@@H](CC(C)C)C(=O)N[C@H]1CCCCN(Cc2cccc(I)c2)C1=O | 3000 nM | –
CCCC(C(=O)NO)C(CC(C)C)C(=O)N[C@H]1CCCCN(Cc2cccc(-c3cccc(NC(C)=O)c3)c2)C1=O (single isomer, unassigned) | > 10000 nM | –
CCC[C@H](C(=O)OC)[C@@H](CC(C)C)C(=O)N[C@H]1CCCCN(Cc2cccc(Oc3ccccc3)c2)C1=O | 6000 nM | –
CCCC(C(=O)NO)C(CC(C)C)C(=O)N[C@H]1CCCCN(Cc2cccc(-c3ccccc3-c3cccc4ccccc34)c2)C1=O (single isomer, unassigned) | 250 nM | –
CCC[C@@H](CC(=O)NNC(=O)[C@@H](CCC)[C@@H](CC(C)C)C(=O)N[C@H]1CCCCN(Cc2cccc(Oc3ccccc3)c2)C1=O)C(=O)NO | > 10000 nM | –
CCCC(C(=O)NO)C(CC(C)C)C(=O)N[C@H]1CCCCN(Cc2cccc(-c3cccc(OC)c3)c2)C1=O (single isomer, unassigned) | 600 nM | –

Compound | IC50 (HEK293) | also measured
CCC[C@H](C(=O)NOC)[C@@H](CC(C)C)C(=O)N[C@H]1CCCCN(Cc2cccc(Oc3ccccc3)c2)C1=O | 5000 nM | –
CCC[C@H](C(=O)N(C)OC)[C@@H](CC(C)C)C(=O)N[C@H]1CCCCN(Cc2cccc(Oc3ccccc3)c2)C1=O | 5000 nM | –
CCCC(C(=O)NO)C(CC(C)C)C(=O)N[C@H]1CCCCN(Cc2cccc(-c3ccc(OC)cc3)c2)C1=O (single isomer, unassigned) | 470 nM | –
CCCC(C(=O)NO)C(CC(C)C)C(=O)N[C@H]1CCCCN(Cc2cccc(-c3ccc(C)cc3)c2)C1=O (single isomer, unassigned) | 260 nM | –
CCCC(C(=O)NO)C(CC(C)C)C(=O)N[C@H]1CCCCN(Cc2cccc(-c3ccccc3OC)c2)C1=O (single isomer, unassigned) | 300 nM | –
CCCC(C(=O)NO)C(CC(C)C)C(=O)N[C@H]1CCCCN(Cc2cccc(-c3ccc(C(F)(F)F)cc3)c2)C1=O (single isomer, unassigned) | 230 nM | –
CCC[C@H](C(=O)NNC(=O)[C@@H](CC(N)=O)CC(C)C)[C@@H](CC(C)C)C(=O)N[C@H]1CCCCN(Cc2cccc(Oc3ccccc3)c2)C1=O | > 10000 nM | –
CCC[C@H](C(=O)NNC(=O)[C@@H](CCC)[C@@H](CC(C)C)C(=O)N[C@H]1CCCCN(Cc2cccc(Oc3ccccc3)c2)C1=O)[C@@H](CC(C)C)C(N)=O | 226 nM | –
CCCC(C(N)=O)C(CC(C)C)C(=O)N[C@H]1CCCCN(Cc2cccc(-c3ccc(OC)cc3)c2)C1=O (single isomer, unassigned) | 8 nM | –
CCCC(C(N)=O)C(CC(C)C)C(=O)N[C@H]1CCCCN(Cc2cccc(-c3ccc(C)cc3)c2)C1=O (single isomer, unassigned) | 40 nM | –
CCC[C@H](C(=O)NC)[C@@H](CC(C)C)C(=O)N[C@H]1CCCCN(Cc2cccc(Oc3ccccc3)c2)C1=O | 5000 nM | –
CCCC(C(N)=O)C(CC(C)C)C(=O)N[C@H]1CCCCN(Cc2cccc(-c3cccc(F)c3)c2)C1=O (single isomer, unassigned) | 300 nM | –
CCCC(C(N)=O)C(CC(C)C)C(=O)N[C@H]1CCCCN(Cc2cccc(-c3ccc(F)cc3)c2)C1=O (single isomer, unassigned) | 191 nM | –
CCCC(C(=O)NO)C(CC(C)C)C(=O)N[C@H]1CCCCN(Cc2cccc(-c3ccc(F)c(Cl)c3)c2)C1=O (single isomer, unassigned) | 100 nM | –
CCCC(C(N)=O)C(CC(C)C)C(=O)N[C@H]1CCCCN(Cc2cccc(-c3ccc(C(F)(F)F)cc3)c2)C1=O (single isomer, unassigned) | 10 nM | –
CCCC(C(=O)NO)C(CC(C)C)C(=O)N[C@H]1CCCCN(Cc2cccc(-c3cccc(C)c3)c2)C1=O (single isomer, unassigned) | 510 nM | –
CCC[C@H](C(N)=O)[C@@H](CC(C)C)C(=O)N[C@H]1CCCCN(Cc2cccc(Nc3ccccc3)c2)C1=O | – | Cmax [8]: 17 nM; bioavailability [9]: 3%; IC50 [6]: 64 nM; Vss (Canis familiaris [10]): 0.4 L/kg; fraction unbound [11]: 0.015; half-life [12]: 1 h; CL/F [13]: 10 mL/min/kg
CCCC(C(=O)NO)C(CC(C)C)C(=O)N[C@H]1CCCCN(Cc2cccc(-c3cccc(F)c3)c2)C1=O (single isomer, unassigned) | 180 nM | –
CCC[C@H](C(=O)NNC(=O)[C@H](CC(C)C)[C@@H]1CCNC1=O)[C@@H](CC(C)C)C(=O)N[C@H]1CCCCN(Cc2cccc(Oc3ccccc3)c2)C1=O | > 10000 nM | –
CCCC(C(=O)NO)C(CC(C)C)C(=O)N[C@H]1CCCCN(Cc2cccc(-c3ccc(Cl)cc3Cl)c2)C1=O (single isomer, unassigned) | 350 nM | –
